Screening results (PubChem BioAssay)
m5-HT2A agonist: activates the mouse 5-HT2A serotonin receptor. P35363. CHO-K1 mHTR2A beta-arrestin complementation, luminescence; percent of 30 µM serotonin response. activation, % at 7.6 µM. 360,000 tested, 0.66% active;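 active means activation above a run cutoff, the mean activation of all tested compounds plus 3 SD, cut at about 14% in these data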;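 further: 0% = plate median of compound wells and 100% = 30 µM serotonin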
Target sequence (P35363 whole entry, looked up): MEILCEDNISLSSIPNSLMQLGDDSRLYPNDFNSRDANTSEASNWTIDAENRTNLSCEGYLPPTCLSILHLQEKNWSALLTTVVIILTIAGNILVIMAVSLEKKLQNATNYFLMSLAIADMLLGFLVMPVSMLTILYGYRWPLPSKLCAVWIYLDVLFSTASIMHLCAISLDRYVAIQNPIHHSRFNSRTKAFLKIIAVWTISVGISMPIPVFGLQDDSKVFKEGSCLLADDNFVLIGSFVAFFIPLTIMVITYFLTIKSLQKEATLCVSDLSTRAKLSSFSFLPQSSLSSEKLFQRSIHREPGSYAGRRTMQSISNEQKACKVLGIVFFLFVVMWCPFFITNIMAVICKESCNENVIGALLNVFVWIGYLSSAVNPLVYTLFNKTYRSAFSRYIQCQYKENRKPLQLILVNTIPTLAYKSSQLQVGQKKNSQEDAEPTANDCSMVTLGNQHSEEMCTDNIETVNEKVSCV
CCR6 antag: blocks CCL20-driven beta-arrestin recruitment at human CCR6; AID 493098; P51684; 340,000 tested, 0.49% active; inhibition, % at 20 µM; CHO-K1 CCR6 PathHunter beta-arrestin, luminescence, CCL20-stimulated;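 active means compounds whose inhibition of the agonist-driven luminescence signal at 20 µM reaches about 50%, limit read from the data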;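 further: cells stimulated with CCL20 at 14 nM final; plate controls were DMSO with CCL20 for no effect and DMSO without agonist for full effect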
CXCR6 inh: blocks human CXCR6 beta-arrestin recruitment; AID 602244; O00574; CHO-K1 PathHunter CXCR6 beta-arrestin, luminescence; 360,000 tested, 0.36% active; inhibition, % at 20 µM; in the data active means inhibition above about 34%, passing the limit was not always enough;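 further: antagonist mode with CXCL16 agonist at 10 nM final; 0% = 10 nM CXCL16 with DMSO and 100% = unstimulated wells without agonist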
EBI2 block: EBI2 (human) antagonism. inhibition, % at 5 µM. EBI2 beta-arrestin recruitment, luminescence, 7a,25-OHC stimulated. P32249. AID 651636. 360,000 tested, 0.81% active; in the data active means inhibition above about 38%;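 further: enzyme fragment complementation signal reports receptor beta-arrestin coupling in cells; 0% = agonist plus DMSO wells and 100% = wells without agonist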
APJ ag: APJ receptor agonism; CHO-K1 APJ PathHunter beta-arrestin, luminescence; 0% DMSO wells, 100% apelin; activation, % at 20 µM; 330,000 tested, 0.11% active;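 active means activation more than six SD over the plate average, tested at 20 µM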;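 further: 0% = DMSO alone and 100% = apelin-13 at 10 nM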
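Material: engineered CHO-K1 APJ arrestin reporter cells; amount: 1000 CHO-K1 reporter cells seeded per well; incubation: compound stimulation 90 min at 25 °C, detection 60 min; signal: luminescent beta-gal fragment complementation, chemiluminescent substrate; read-out basis: APJ agonist activity; controls: DMSO-only wells as negative, 10 nM Apelin-13 as positive control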
APJ antag: blocks the human apelin receptor APJ | P35414 | CHO-K1 APJ beta-arrestin complementation, luminescence | inhibition, % at 20 µM | 330,000 tested, 0.32% active | AID 2521;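 active means inhibition above about 40% at 20 µM, limit read from the data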;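 further: cells challenged with 10 nM apelin-13 agonist together with compound; plate controls were apelin-13 plus DMSO wells for no effect and DMSO wells lacking apelin-13 for full effect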
OPRM1 ag: activates human mu opioid receptor in HTR2A counterscreen. shares compounds with m5-HT2A agonist. U2OS OPRM1 beta-arrestin PathHunter, luminescence; DMSO 0%, DAMGO 9.3 µM 100%. activation, % at 9.3 µM. 2,300 tested, 5.3% active. AID 624380;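 active means mean activation above the mean of DMSO-only wells plus 3 SD, cut at about 0.5% in these data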
HTR2A ag conf: mouse HTR2A agonism confirmed | shares compounds with m5-HT2A agonist | CHO-K1 PathHunter beta-arrestin recruitment, luminescence; DMSO 0%, 30 µM serotonin 100% | activation, % at 7.6 µM | 2,300 tested, 19% active | AID 624381;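 active means mean activation across triplicates above the hit threshold derived in the original primary screen, cut at about 15% in these data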
An asterisk follows results filed as active; / = not tested or not shown. Hits are enriched below; roughly 2.2% of the tested compounds scored in any of these assays.

SMILES	m5-HT2A agonist	CCR6 antag	CXCR6 inh	EBI2 block	APJ ag	APJ antag	OPRM1 ag	HTR2A ag conf
C=C(C)CN1CCN(S(=O)(=O)c2ccc(C)c(N(C)S(=O)(=O)c3ccc(C)cc3)c2C)CC1	22.0*	4.7	5.7	14.4	-0.8	10.5	-0.4	-3.0
O=C(NC(=S)Nc1ccccn1)c1cccc([N+](=O)[O-])c1	27.3*	13.3	3.7	-7.8	1.8	6.5	-0.7	-4.5
C=CCn1nc(C(=O)Nc2ccc(OC)cc2)cc1-c1sc(NC(=O)c2ccccc2)nc1C	5.8	/	/	7.1	/	/	/	/
Cc1ccsc1C(=O)N1CCCC(C)(C(=O)NS(=O)(=O)C2CC2)C1 (centres undefined)	5.6	/	2.0	-6.8	/	/	/	/
COc1ccc(S(=O)(=O)NCc2csc(-c3cccnc3)n2)cc1	17.4*	-3.7	-3.7	-3.9	-3.3	-5.2	-0.6	-4.4
COc1ccccc1N1CCN(C2C(=O)Nc3ccccc3-n3nnnc32)CC1 (centres undefined)	5.5	/	/	-1.0	/	/	/	/
COc1ccc(NC(=O)C2CCCN2C(=O)Nc2ccccc2)cc1OC (centres undefined)	3.8	1.3	-3.9	-8.2	-7.8	-0.8	/	/
O=C(NC1CCCC1)C1CCCN1S(=O)(=O)c1cccc2cccnc12 (centres undefined)	22.2*	2.8	4.9	-2.6	2.3	-20.2	-0.5	-1.5
CC(=O)Nc1cccc(OCC(O)Cn2cnc3ccccc32)c1 (centres undefined)	-3.1	-11.8	1.5	-8.2	-1.9	-7.2	/	/
C=CCn1c2ccccc2c2nnc(SCCCn3c(=O)[nH]c4ccccc43)nc21	17.2*	3.0	-2.0	-14.8	/	/	-0.5	3.2
O=C(Nc1ccc(Cl)cc1)C1Cc2c(-c3ccccc3)ccnc2O1 (centres undefined)	-0.8	/	-5.8	-16.8	/	/	/	/
Cc1cccc(-c2nnc(SCC(=O)Nc3cc(C)on3)n2C)c1	17.8*	8.2	2.9	1.8	2.8	-7.3	-0.5	-3.5
CSc1nnc(-c2cccc(NC(=S)NN)c2)o1	27.4*	3.3	-1.5	-12.4	-0.2	2.3	-0.2	-3.7
C=C(C)c1cccc(C(C)(C)NC(=O)Nc2ccc(C(C)=O)cc2)c1	2.0	15.8	-5.6	0.0	-1.6	-15.6	/	/
O=C(c1cccs1)N1C[C@@H](O)[C@H](n2cc(-c3ccc(F)cc3)nn2)C[C@@H]1c1ccccc1	-1.4	/	0.7	5.6	/	/	/	/
O=C1[C@H]2[C@@H](c3ccccc3)N[C@]3(CCCN(CC4CCCCC4)C3=O)[C@H]2C(=O)N1Cc1ccccc1	2.0	/	2.6	-0.5	/	/	/	/
CN(CC(=O)Nc1ccc(F)c(F)c1F)C(=O)CN1C(=O)C2CCCCC2C1=O (centres undefined)	15.4*	0.8	-8.9	-7.6	-3.8	22.6	-0.5	-4.0
OC(Cn1cnnc1)c1ccccc1 (centres undefined)	16.7*	-9.8	2.1	-8.3	-2.5	-11.6	-0.6	1.4
CNc1cc(-c2ccc(CC#N)cc2)ncn1	4.8	/	7.7	-8.8	/	/	/	/
O=S(=O)(O)c1cc(Cl)cc(N=Nc2ccc(O)cc2O)c1O	0.1	49.5	31.0	7.3	/	/	/	/
Cc1cccc(N2CCN(CC(O)COc3ccc4ccccc4c3)CC2)c1 (centres undefined)	15.3*	6.1	-8.0	25.5	/	/	-0.1	52.5*
COc1ccc(OC)c(NC(=O)CN(c2ccc(C(C)C)cc2)S(=O)(=O)c2c(C)noc2C)c1	-0.2	15.1	3.6	24.9	-1.4	-3.9	/	/
CCOC(=O)c1cnc(SCC(=O)OC)nc1N	26.2*	11.0	1.6	5.7	-1.1	9.0	-0.6	-2.9
O=C1NC(c2ccccc2)=C(c2ccccc2)C1=O	1.5	4.6	1.9	-9.3	/	/	/	/
O=C(CCS(=O)(=O)c1ccccc1)Nc1nc2c(s1)COc1ccccc1-2	22.1*	26.3	3.4	19.1	-3.3	13.2	-0.5	-4.8
SMILES	m5-HT2A agonist	CCR6 antag	CXCR6 inh	EBI2 block	APJ ag	APJ antag	OPRM1 ag	HTR2A ag conf
Cn1nccc1C(=O)Nc1nnc(C2CC2)s1	15.4*	-3.2	-2.1	0.1	-1.5	4.4	-0.4	3.3
Cc1cc(C)c(C#N)c(OCC2CCCO2)n1 (centres undefined)	14.6*	/	3.6	7.9	/	/	-0.6	-1.0
NC(Cc1ccccc1)c1csc(Nc2nccc(C(F)(F)F)n2)n1 (centres undefined)	7.7	/	-2.7	-0.5	/	/	/	/
COc1ccc(/C=N/NC(=S)NC2CCS(=O)(=O)C2)cc1OC (centres undefined)	1.2	0.2	-2.7	-1.8	-0.3	-0.6	/	/
C(=N\Nc1nc(N2CCCC2)nc(N2CCCC2)n1)/c1cccnc1	14.9*	10.9	-12.1	-10.7	-0.4	-4.7	-0.4	-0.7
CCN(C)C1CN(Cc2cn(CCCC(=O)OC)nn2)S(=O)(=O)C1 (centres undefined)	-22.2	/	1.2	-2.1	/	/	/	/
CCC(CC)C(=O)N(C)c1c(C)nc2c(OCc3ccccc3C)cccn12	-2.9	/	1.3	-1.2	/	/	/	/
CCOC(=O)c1ccc(Oc2nc(OC)nc(N(C)C)n2)cc1	17.6*	-5.0	-0.8	-6.9	-2.9	9.9	-0.6	-0.3
CCOC(=O)CC1C(=O)NCCN1C(=S)NC(=O)c1ccccc1OC (centres undefined)	15.6*	6.5	-3.6	-9.5	-3.1	-14.1	-0.8	-3.2
CN(Cc1ccccc1)N=Nc1nc[nH]c1C(N)=O	17.2*	/	-6.1	-7.2	/	/	-0.4	-3.0
O=C(Cc1c(F)cccc1Cl)N1CCN(S(=O)(=O)c2cccc(F)c2)CC1	14.4*	7.2	4.2	2.0	-6.8	22.3	-0.5	-2.0
CC(C)OC(=O)CSc1nnc(-c2ccc(O)cc2)n1Cc1ccccc1	5.7	12.7	1.4	-5.5	-8.2	-8.4	/	/
Cc1c(NC(=O)c2cccc(NC(=O)C(C)Oc3ccccc3)c2)c(=O)n(-c2ccccc2)n1C (centres undefined)	2.1	/	-1.4	-11.7	/	/	/	/
O=C(COc1ccccc1)NNC(=O)c1cc2ccccc2o1	4.0	-8.6	2.3	0.9	2.7	7.6	/	/
O=C1C2CCCN2C(=O)N1CCCCN1CCN(c2ccccc2)CC1 (centres undefined)	15.1*	-4.3	-17.2	-7.9	-3.5	13.4	-0.7	47.0*
